# RORA inh: RORA (human) inhibition; P35398; CHO-K1 Gal4-RORA LBD luciferase reporter, luminescence; inhibition, % at 10 µM; 0.43% of 65,000 active;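 active = inhibition above the mean of all tested compounds plus 3 SD, cut at about 52% in these data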
# Target sequence (P35398 whole entry, looked up, the tested form may be a part): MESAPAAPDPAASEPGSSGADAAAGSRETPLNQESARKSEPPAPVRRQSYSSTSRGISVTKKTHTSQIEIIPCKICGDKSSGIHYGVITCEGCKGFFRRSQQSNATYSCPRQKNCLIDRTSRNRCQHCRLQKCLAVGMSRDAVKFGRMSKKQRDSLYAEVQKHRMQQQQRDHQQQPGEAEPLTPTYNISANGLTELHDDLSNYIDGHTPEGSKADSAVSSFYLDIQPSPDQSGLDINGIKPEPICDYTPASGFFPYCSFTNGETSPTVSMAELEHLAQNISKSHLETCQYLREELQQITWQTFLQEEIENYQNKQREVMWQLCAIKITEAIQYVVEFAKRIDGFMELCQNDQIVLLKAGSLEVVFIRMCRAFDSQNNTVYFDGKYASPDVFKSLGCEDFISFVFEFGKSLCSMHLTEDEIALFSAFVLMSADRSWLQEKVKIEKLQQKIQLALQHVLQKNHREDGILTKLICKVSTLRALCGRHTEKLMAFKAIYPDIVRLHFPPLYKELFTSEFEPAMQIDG
#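 Test system – CHO-K1 Gal4-RORA LBD luciferase reporter cells · Schedule – 20 h at 37 °C · Signal – luminescence from basal luciferase reporter expression · Measure – percent inhibition of basal reporter luminescence, control-normalized · Control set – -RORA mock-transfected DMSO wells 100%, +RORA DMSO wells 0%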
# Hits are given with their value; – = inactive. Only a selection was taken, and hits are over-represented in it overall.
SMILES,RORA inh
CCc1ccc(NC(=O)N(CCCN2CCOCC2)C(C)c2cc3cccc(OC)c3o2)cc1 (stereo not drawn),–
CCOC(=O)c1oc2ccccc2c1NC(=O)c1cc(OC)cc(OC)c1,–
CCNc1nc(N)nc(Oc2ccc(C(=O)OC)cc2)n1,–
CCCn1nnc(NC(=O)c2cc3ccccc3o2)n1,–
c1csc(CCNc2ncnc3sc4c(c23)CCC4)c1,71.7
CCCn1c(N)c(Sc2ccc(Cl)cc2)c(=O)n(CCC)c1=O,–
Cc1cc(C(=O)Nc2c(F)cc(F)cc2Br)c(C)o1,–
COc1ccccc1N1CCN(CC(=O)Nc2ccc(C)c(F)c2)CC1,–
CCC(C)c1cc(S(=O)(=O)N2CCOCC2)ccc1OC (stereo not drawn),–
COc1ccc(N/C=C2\CCOC2=O)cc1,–
Cc1ccc(S(=O)(=O)N(CC(=O)N2CCCC2)C2CCCCC2)cc1,–
CCc1c(C)nc2cc(-c3ccc(OC)cc3)[nH]n2c1=O,–
COc1cccc(C(=O)c2sc(NC(C)C)nc2N)c1,57
CCc1nn2c(=O)cc(N3CCN(c4cc(C)nc5ccccc45)CC3)nc2s1,–
CN(C)c1ccc(-c2nc3ccccc3n2C)cc1,62.2
O=C(c1ccc(Cn2c(=O)[nH]c3ccccc3c2=O)cc1)N1CCN(c2ccccc2)CC1,–
CCOC(=O)N1CCN(C(=O)C(c2ccccc2)c2ccccc2)CC1,–
Cc1nc(SCC(=O)Nc2c(C)n(C)n(-c3ccccc3)c2=O)n[nH]1,–
CC(C)OC(=O)C(NC(=O)c1ccccc1)=C1CCCCC1,–
COc1ccc(NC(=O)CCCC2=NS(=O)(=O)c3ccccc3N2)cc1,–
CCCCC(=O)Nc1ccc(NC(=O)c2cc(OC)c(OC)c(OC)c2)cn1,–
Cc1ccc2nc(Nc3ccc4[nH]c(=O)[nH]c4c3)c(-n3nc(C)cc3C)nc2c1,–
CC(C)NC(=O)c1cc(=O)n(C)c(=O)n1C,–
CCOc1cc(C(=O)CSc2nnc(CNc3ccc(Cl)cc3)o2)ccc1NC(=O)CC,53.5
c1ccc(-c2noc(-c3ccc4ccccc4c3)n2)nc1,92
SMILES,RORA inh
CCOC(=O)c1sc2ncn(/N=C/c3ccccn3)c(=O)c2c1C,–
Cc1ccccc1NC(=O)N1CCCC(c2nc(-c3ccc(F)cc3)no2)C1 (stereo not drawn),–
CN(CC(=O)NCc1ccco1)S(=O)(=O)c1ccc2c(c1)n(C)c(=O)c(=O)n2C,–
COc1cc(C(C)=O)ccc1OCC(=O)c1cc(C)n(C2CC2)c1C,–
CCN(CC)c1ccc2cc(NC(=O)CCC(=O)O)c(=O)oc2c1,66
COc1ccc2c(-c3ccccc3)cc3nnnn3c2c1,–
COC(=O)/C(=C1/Oc2cc(C)oc(=O)c2S1)C(F)(F)F,95
Cc1ccccc1-n1c(=O)cc(N2CCN(C(=O)c3ccco3)CC2)[nH]c1=O,–
N#Cc1c(N)nc2c(c1-c1ccncc1)CCCCCC2,–
COc1ccc2nc(NCc3ccccc3)[nH]c2c1,–
CC(C)=CCC(C)(C)CNC(=O)NC1CCCCC1,–
Cn1c(Cn2c(=O)sc3ccccc32)nnc1SCC(=O)N1CCc2ccccc21,–
Cc1c(NC(=O)CCC(=O)N2CCCCC2)c(=O)n(-c2ccccc2)n1C,–
CCCN1C(=O)c2ccc(C(=O)Nc3cc(C)on3)cc2C1=O,–
CC(=NC1CCCCC1)C1=C(O)c2ccccc2C1=O,–
CC(=O)OC1c2ccccc2C(=O)N1Cc1ccccc1Cl (stereo not drawn),–
COc1cccc2c(=O)n(CC(=O)N3CCN(c4ccccc4)CC3)ccc12,–
Cc1ccc(-c2cn3nc(C)c(C)nc3n2)cc1,74
Cc1ccc(NC(=O)Cc2nn(C)c(=O)c3ccccc23)cc1F,76
Clc1ccc(OCCN2CCN(c3ncnc4sccc34)CC2)cc1,81
COCCNS(=O)(=O)c1cccc2cccnc12,–
COC(=O)C1=C(CN2CCCc3ccccc32)NC(=O)NC1c1ccc(F)cc1 (stereo not drawn),78
Cc1ccc2c(c1)N(CC(=O)NCCc1c[nH]c3ccccc13)C(=O)CO2,–
COc1ccccc1CNC(=O)C1COc2ccccc2O1 (stereo not drawn),–
Cc1ccc(-c2nnc(SCC(=O)Nc3ccccc3F)o2)cc1,63
SMILES,RORA inh
O=C(CSc1nnc(-c2cccnc2)o1)OC1CCCCC1,–
CCCc1cc(NCCN2CCOCC2)n2c(nc3ccccc32)c1C#N,–
CCC(NC(=O)Nc1nnc(C(F)(F)F)s1)(C(F)(F)F)C(F)(F)F,94
CCCCc1ccc(S(=O)(=O)Nc2cc(C)on2)cc1,–
c1ccc(Nc2nc3ccccc3[nH]2)nc1,–
Cc1ccccc1-c1nc(CS(=O)(=O)CC(=O)NCc2ccc3c(c2)OCO3)c(C)o1,–
CCOC(=O)c1ccc(NC(=O)c2cc(S(=O)(=O)N3CCOCC3)ccc2O)cc1,–
O=C(C1CCCN(S(=O)(=O)c2cccc3nsnc23)C1)N1CCc2ccccc2C1 (stereo not drawn),–
CC1Cc2nc(SCC(=O)OCc3ccccc3)n(C)c(=O)c2S1 (stereo not drawn),–
CCOC(=O)N1CCC(NC(=O)Cn2ncn3c(cc4sc(CC)cc43)c2=O)CC1,–

# Screening results (PubChem BioAssay)
